In ChEMBL document CHEMBL2062453, “Lead optimization through VLAK protocol: new annelated pyrrolo-pyrimidine derivatives as antitumor agents” (2012):

Tests used:
Format in all cases: functional
[1] = test system: TK-10; assay: Cytotoxicity against human TK10 cells assessed as cell growth at 10 uM after 48 hrs by SRB assay relative to control; settings: TK-10, 48 h, read-out: Activity
How it was run: (§1)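 NCI single-dose primary screen across about 60 human tumour lines. Each line was inoculated and preincubated on microtiter plates, then exposed to one concentration of agent for 48 h. Growth is reported as percent growth (G%) of treated cells versus untreated control cells.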

[2] = test system: MOLT-4; assay: Cytotoxicity against human MOLT4 cells assessed as cell growth at 10 uM after 48 hrs by SRB assay relative to control; settings: MOLT-4, 48 h, read-out: Activity
[3] = test system: PC-3; assay: Cytotoxicity against human PC3 cells assessed as cell growth at 10 uM after 48 hrs by SRB assay relative to control; settings: PC-3, 48 h, read-out: Activity
[4] = test system: NCI-H460; assay: Cytotoxicity against human NCI-H460 cells assessed as cell growth at 10 uM after 48 hrs by SRB assay relative to control; settings: NCI-H460, 48 h, read-out: Activity
[5] = test system: RXF 393; assay: Cytotoxicity against human RXF393 cells assessed as cell growth at 10 uM after 48 hrs by SRB assay relative to control; settings: RXF 393, 48 h, read-out: Activity
[6] = test system: HCC 2998; assay: Cytotoxicity against human HCC2998 cells assessed as cell growth at 10 uM after 48 hrs by SRB assay relative to control; settings: HCC 2998, 48 h, read-out: Activity
How it was run: (§2)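 NCI primary screen of about 60 human tumour lines. Cells inoculated and preincubated, then a single test concentration added and cultures incubated 48 h. Result given as percent growth (G%) of treated versus untreated control cells.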

[7] = test system: ACHN; assay: Cytotoxicity against human ACHN cells assessed as cell growth at 10 uM after 48 hrs by SRB assay relative to control; settings: read-out: Activity; how it was run: as §2
[8] = test system: MDA-MB-468; assay: Cytotoxicity against human MDA-MB-468 cells assessed as cell growth at 10 uM after 48 hrs by SRB assay relative to control; settings: MDA-MB-468, 48 h, read-out: Activity
[9] = test system: U-251; assay: Cytotoxicity against human U251 cells assessed as cell growth at 10 uM after 48 hrs by SRB assay relative to control; settings: U-251, 48 h, read-out: Activity; how it was run: as §1
[10] = test system: KM12; assay: Cytotoxicity against human KM12 cells assessed as cell growth at 10 uM after 48 hrs by SRB assay relative to control; settings: KM12, 48 h, read-out: Activity; how it was run: as §2
[11] = test system: NCI-H226; assay: Cytotoxicity against human NCI-H226 cells assessed as cell growth at 10 uM after 48 hrs by SRB assay relative to control; settings: NCI-H226, 48 h, read-out: Activity
[12] = test system: NCI-H322M; assay: Cytotoxicity against human NCI-H322M cells assessed as cell growth at 10 uM after 48 hrs by SRB assay relative to control; settings: read-out: Activity
[13] = test system: HCT-15; assay: Cytotoxicity against human HCT15 cells assessed as cell growth at 10 uM after 48 hrs by SRB assay relative to control; settings: HCT-15, 48 h, read-out: Activity; how it was run: as §2
[14] = test system: SF-295; assay: Cytotoxicity against human SF295 cells assessed as cell growth at 10 uM after 48 hrs by SRB assay relative to control; settings: SF-295, 48 h, read-out: Activity
[15] = test system: SK-MEL-28; assay: Cytotoxicity against human SK-MEL-28 cells assessed as cell growth at 10 uM after 48 hrs by SRB assay relative to control; settings: SK-MEL-28, 48 h, read-out: Activity
[16] = test system: DU-145; assay: Cytotoxicity against human DU145 cells assessed as cell growth at 10 uM after 48 hrs by SRB assay relative to control; settings: DU-145, 48 h, read-out: Activity; how it was run: as §2
[17] = test system: SK-OV-3; assay: Cytotoxicity against human SKOV3 cells assessed as cell growth at 10 uM after 48 hrs by SRB assay relative to control; settings: SK-OV-3, 48 h, read-out: Activity
[18] = test system: A498; assay: Cytotoxicity against human A498 cells assessed as cell growth at 10 uM after 48 hrs by SRB assay relative to control; settings: A498, 48 h, read-out: Activity; how it was run: as §2
[19] = test system: SF-268; assay: Cytotoxicity against human SF268 cells assessed as cell growth at 10 uM after 48 hrs by SRB assay relative to control; settings: SF-268, 48 h, read-out: Activity
[20] = test system: HCT-116; assay: Cytotoxicity against human HCT116 cells assessed as cell growth at 10 uM after 48 hrs by SRB assay relative to control; settings: HCT-116, 48 h, read-out: Activity; how it was run: as §2
[21] = test system: UO-31; assay: Cytotoxicity against human UO31 cells assessed as cell growth at 10 uM after 48 hrs by SRB assay relative to control; settings: UO-31, 48 h, read-out: Activity; how it was run: as §1
[22] = test system: SR; assay: Cytotoxicity against human SR cells assessed as cell growth at 10 uM after 48 hrs by SRB assay relative to control; settings: read-out: Activity; how it was run: as §1
[23] = test system: SK-MEL-2; assay: Cytotoxicity against human SK-MEL-2 cells assessed as cell growth at 10 uM after 48 hrs by SRB assay relative to control; settings: SK-MEL-2, 48 h, read-out: Activity
[24] = test system: A549; assay: Cytotoxicity against human A549 cells assessed as cell growth at 10 uM after 48 hrs by SRB assay relative to control; settings: A549, 48 h, read-out: Activity; how it was run: as §2
[25] = test system: SF-539; assay: Cytotoxicity against human SF539 cells assessed as cell growth at 10 uM after 48 hrs by SRB assay relative to control; settings: SF-539, 48 h, read-out: Activity
[26] = test system: SNB-75; assay: Cytotoxicity against human SNB75 cells assessed as cell growth at 10 uM after 48 hrs by SRB assay relative to control; settings: SNB-75, 48 h, read-out: Activity
[27] = test system: EKVX; assay: Cytotoxicity against human EKVX cells assessed as cell growth at 10 uM after 48 hrs by SRB assay relative to control; settings: read-out: Activity; how it was run: as §2
[28] = test system: MDA-MB-231; assay: Cytotoxicity against human MDA-MB-231 cells assessed as cell growth at 10 uM after 48 hrs by SRB assay relative to control; settings: MDA-MB-231, 48 h, read-out: Activity; how it was run: as §2
[29] = test system: OVCAR-5; assay: Cytotoxicity against human OVCAR5 cells assessed as cell growth at 10 uM after 48 hrs by SRB assay relative to control; settings: OVCAR-5, 48 h, read-out: Activity
[30] = test system: OVCAR-4; assay: Cytotoxicity against human OVCAR4 cells assessed as cell growth at 10 uM after 48 hrs by SRB assay relative to control; settings: OVCAR-4, 48 h, read-out: Activity
[31] = test system: MCF7; assay: Cytotoxicity against human MCF7 cells assessed as cell growth at 10 uM after 48 hrs by SRB assay relative to control; settings: MCF7, 48 h, read-out: Activity; how it was run: as §2
[32] = test system: LOX IMVI; assay: Cytotoxicity against human LOXIMVI cells assessed as cell growth at 10 uM after 48 hrs by SRB assay relative to control; settings: read-out: Activity; how it was run: as §2
[33] = test system: NCI/ADR-RES; assay: Cytotoxicity against human NCI/ADR-RES cells assessed as cell growth at 10 uM after 48 hrs by SRB assay relative to control; settings: read-out: Activity

Row | Structure (SMILES) | growth at 10 µM [1] | growth at 10 µM [2] | growth at 10 µM [3] | growth at 10 µM [4] | growth at 10 µM [5] | growth at 10 µM [6] | growth at 10 µM [7] | growth at 10 µM [8] | growth at 10 µM [9] | growth at 10 µM [10] | growth at 10 µM [11] | growth at 10 µM [12] | growth at 10 µM [13] | growth at 10 µM [14] | growth at 10 µM [15] | growth at 10 µM [16] | growth at 10 µM [17] | growth at 10 µM [18] | growth at 10 µM [19] | growth at 10 µM [20] | further results
1 | COC(=O)C(Cc1cnc[nH]1)NC(=O)CCCn1c(C)c(C)c2c1N=C(SC)N1CC(=O)N=C21 (stereo unspecified) | 111% | 98% | 88% | 99% | 112% | 103% | 113% | 96% | 96% | 106% | 111% | 105% | 105% | 112% | 113% | 113% | 125% | 101% | 106% | 100% | growth at 10 µM [21]: 96%; growth at 10 µM [22]: 118%; growth at 10 µM [23]: 105%; growth at 10 µM [24]: 98%; growth at 10 µM [25]: 91%; growth at 10 µM [26]: 79%; growth at 10 µM [27]: 95%; growth at 10 µM [28]: 112%; growth at 10 µM [29]: 106%; growth at 10 µM [30]: 90%; growth at 10 µM [31]: 92%; growth at 10 µM [32]: 92%; growth at 10 µM [33]: 110%
2 | CSC1=Nc2c(c(C)c(C)n2CCCC(=O)NCCc2cnc[nH]2)C2=NC(=O)CN12 | 139% | 97% | 100% | 101% | 116% | 118% | 112% | 89% | 101% | 171% | 106% | 111% | 109% | 106% | 113% | 149% | 127% | 107% | 130% | 96% | growth at 10 µM [21]: 85%; growth at 10 µM [22]: 126%; growth at 10 µM [23]: 121%; growth at 10 µM [24]: 101%; growth at 10 µM [25]: 97%; growth at 10 µM [26]: 78%; growth at 10 µM [27]: 99%; growth at 10 µM [28]: 110%; growth at 10 µM [29]: 116%; growth at 10 µM [30]: 93%; growth at 10 µM [31]: 94%; growth at 10 µM [32]: 102%; growth at 10 µM [33]: 110%
